Results published in paper PMC3070847 (Bioorganic & medicinal chemistry letters, 2011).

Biological target: HIV-1 IN (Human immunodeficiency virus type 1 group M subtype B, UniProt P04585)
Test: Biochemical gel assay of HIV-1 IN
Conditions: IN IC50 3'-P, 3' processing function
How it was run: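 Recombinant HIV-1 integrase was used as the enzyme in the biochemical evaluation.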

| Structure (SMILES) | IC50 |
| --- | --- |
| CCc1c(C(=O)c2ccccc2)n(COCc2ccccc2)c(=O)n(O)c1=O [Compound 17] | > 111 µM |
| CCc1c(C(=O)c2ccccc2)n(COCc2ccc(F)cc2)c(=O)n(O)c1=O [Compound 18] | > 111 µM |
| CCc1c(C(=O)c2cc(C)cc(C)c2)n(COCc2ccc(F)cc2)c(=O)n(O)c1=O [Compound 19] | > 111 µM |
| CCc1c(C(=O)c2cc(C)cc(C)c2)n(COCc2ccccc2)c(=O)n(O)c1=O [Compound 20] | > 111 µM |
| CCc1c(C(=O)c2ccccc2)n(COCCc2ccc(F)cc2)c(=O)n(O)c1=O [Compound 21] | > 111 µM |
| CCc1c(C(=O)c2cc(C)cc(C)c2)n(COCCc2ccc(F)cc2)c(=O)n(O)c1=O [Compound 22] | > 111 µM |
| CCOCn1c(C(=O)c2ccccc2)c(CC)c(=O)n(O)c1=O [Compound 23] | > 111 µM |
| CCOCn1c(C(=O)c2cc(C)cc(C)c2)c(CC)c(=O)n(O)c1=O [Compound 24] | > 111 µM |
